Measurements published in ChEMBL document CHEMBL1141858, “Lichen metabolites. 2. Antiproliferative and cytotoxic activity of gyrophoric, usnic, and diffractaic acid on human keratinocyte growth” (J Nat Prod, 1999).

Assays:
HaCaT [1] = test: Growth inhibition of human HaCaT cells assessed as lactate dehydrogenase release at 2 uM after 4 hrs by UV method; assay type: functional
Summary of the method: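 HaCaT cells were exposed to compound at 2 µM for 4 h at 37 °C. Extracellular LDH activity in the medium was measured by the UV method with pyruvate and NADH. Values were compared against vehicle controls (n = 3).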

HaCaT [2] = test: Antiproliferative activity against human HaCaT cells; assay type: functional, cell-based
Summary of the method: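 HaCaT keratinocytes were seeded at 2.5 × 10^4 per well in DMEM and grown 24 h. Cells were trypsinized (0.5% trypsin, 0.2% EDTA, 20 min, 37 °C) and counted by phase contrast microscopy. Inhibition was taken relative to vehicle (n = 3). IC50 was interpolated from a log concentration-response using ≥4 concentrations.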

SMILES | Activity (HaCaT [1]) [mU/mL] | IC50 (HaCaT [2]) [nM]
CC(=O)C1=C(O)C=C2Oc3c(C(C)=O)c(O)c(C)c(O)c3[C@@]2(C)C1=O [(+)-USNIC ACID] | 168 | 2100
O=C1c2c(O)cccc2Cc2cccc(O)c21 [ANTHRALIN] | 294 | 700
COC(=O)c1c(C)cc(OC(=O)c2c(C)cc(O)c(C=O)c2O)c(C)c1O [ATRANORIN] |  | > 5000
COC(=O)c1c(C)cc(O)c(C)c1O [ATRARIC ACID] |  | > 5000
COc1cc(C)c(C(=O)Oc2cc(C)c(C(=O)O)c(O)c2C)c(OC)c1C [DIFFRACTAIC ACID] | 136 | 2600
CCOC(=O)c1c(C)cc(O)c(C=O)c1O [ETHYL HEMATOMMATE] |  | > 5000
Cc1cc(OC(=O)c2c(C)cc(OC(=O)c3c(C)cc(O)cc3O)cc2O)cc(O)c1C(=O)O [GYROPHORIC ACID] | 138 | 1700
C=C1C(=O)O[C@@H](CCCCCCCCCCCCC)[C@@H]1C(=O)O [PROTOLICHESTERINIC ACID] |  | > 5000
